Converted amounts (≈) assume the structure as drawn. The source made the active and inactive calls. Numbered stars: 1 amine (or outer) side, 2 acyl side, 3 side chain; on linkers, the order of the positions; unused ones are H or OH. Bridge positions count the residues as written; N and C are the ends. Square brackets hold non-standard residues; d marks the D form. Peptide text beside a SMILES is read from it. * marks the point of attachment. pTerphenylCO(4''-OnC5H11) = CCCCCOc1ccc(-c2ccc(-c3ccc(C(=O)*)cc3)cc2)cc1; Orn(4R-OH,5R-OH) = O=C([C@H](C[C@@H](O)[C@@H](O)N[*:3])N[*:1])[*:2]; hTyr(3S-OH,4S-OH) = N[C@H](C(=O)O)[C@H](O)[C@@H](O)c1ccc(O)cc1; Pro(3S-OH,4S-Me) = C[C@H]1CN[C@H](C(=O)O)[C@H]1O; Hyp = O=C(O)[C@@H]1C[C@@H](O)CN1
Key:
Pichia kudriavzevii [1] = assay: Antimicrobial activity against Candida krusei LMR 39-14 infected in immunosuppressed CF-1 mouse assessed as serum 1,3-beta-D-glucan level at 1 mg/kg, ip administered once daily for 5 days measured after 10 days (Rvb= 5.22); type: functional; conditions: route intraperitoneal
Pichia kudriavzevii [2] = assay: Antimicrobial activity against Candida krusei LMR 39-14 infected in immunosuppressed CF-1 mouse assessed as decrease in kidney bacterial burden at 1 mg/kg, ip administered once daily for 5 days measured after 10 days (Rvb= 5.22); type: functional; conditions: route intraperitoneal
Outline: (§1)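 C. krusei clinical bloodstream isolate given IV by tail vein at 1.3×10^7 to 1.5×10^7 CFU/mouse, with inoculum confirmed by plating. Mice immunosuppressed with 5-FU 200 mg/kg i.p. 3 days before and dexamethasone 4 mg/kg s.c. on the day of infection. Treatment i.p. q24h for 5 days. Five mice/group killed day 5 or day 10. Both kidneys homogenized and plated on Sabouraud agar for 48 h; log10 CFU/g; detection limit 40 CFU/g; ANOVA; duplicate runs pooled.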

Pichia kudriavzevii [3] = assay: Antimicrobial activity against Candida krusei LMR 39-14 infected in immunosuppressed CF-1 mouse assessed as decrease in kidney bacterial burden at 1 mg/kg, ip administered once daily for 5 days measured after 5 days (Rvb= 6.66); type: functional; conditions: route intraperitoneal; outline: as §1
Pichia kudriavzevii [4] = assay: Antimicrobial activity against Candida krusei LMR 39-14 infected in immunosuppressed CF-1 mouse assessed as increased survival of mouse at 1 mg/kg, ip administered once daily for 5 days relative to control; type: functional, organism-based; set-up: dose 1 mg/kg
Outline: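 Immunosuppression used 5-FU 200 mg/kg i.p. on day −3 and dexamethasone 4 mg/kg s.c. on day 0. C. krusei bloodstream isolate was given IV via tail vein at 1.3×10^7 to 1.5×10^7 CFU. Drug i.p. q24h for 5 days, saline placebo. Fifteen mice/group per run followed for survival; experiment in duplicate, pooled. Kaplan-Meier estimates compared by log-rank test.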

Pichia kudriavzevii [5] = assay: Antimicrobial activity against Candida krusei LMR 39-14 infected in immunosuppressed CF-1 mouse assessed as serum 1,3-beta-D-glucan level at 1 mg/kg, ip administered once daily for 5 days measured after 5 days (Rvb= 6.66); type: functional; conditions: route intraperitoneal
Pichia kudriavzevii [6] = assay: Antimicrobial activity against Candida krusei LMR 39-14 infected in immunosuppressed CF-1 mouse assessed as decrease in kidney bacterial burden at 20 mg/kg, ip administered once daily for 5 days measured after 10 days (Rvb= 5.22); type: functional; conditions: route intraperitoneal
Pichia kudriavzevii [7] = assay: Antimicrobial activity against Candida krusei LMR 39-14 infected in immunosuppressed CF-1 mouse assessed as serum 1,3-beta-D-glucan level at 20 mg/kg, ip administered once daily for 5 days measured after 10 days (Rvb= 5.22); type: functional; conditions: route intraperitoneal
Outline: (§2)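 Serum (1,3)-β-D-glucan in immunosuppressed CF-1 mice (5-FU 200 mg/kg i.p. day −3, dexamethasone 4 mg/kg s.c. day 0) infected i.v. with 1.3×10^7 to 1.5×10^7 CFU. Mice dosed i.p. q24h for 5 days with saline placebo. Blood taken from five mice per group on day 5 or 10 post-inoculation and assayed with the Fungitell kit (threshold 31 pg/ml). Groups compared by Kruskal-Wallis; duplicate runs pooled.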

Pichia kudriavzevii [8] = assay: Antimicrobial activity against Candida krusei LMR 39-14 infected in immunosuppressed CF-1 mouse assessed as serum 1,3-beta-D-glucan level at 20 mg/kg, ip administered once daily for 5 days measured after 5 days (Rvb= 5.22); type: functional; conditions: route intraperitoneal; outline: as §2
Pichia kudriavzevii [9] = assay: Antimicrobial activity against Candida krusei LMR 39-14 infected in immunosuppressed CF-1 mouse assessed as increased survival of mouse at 10 mg/kg, ip administered once daily for 5 days relative to control; type: functional, organism-based; set-up: dose 10 mg/kg
Outline: (§3)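 Same immunosuppressed CF-1 model: 5-FU 200 mg/kg i.p. on day −3, dexamethasone 4 mg/kg s.c. on day 0, i.v. tail inoculation of 1.3×10^7 to 1.5×10^7 CFU. Treatment i.p. q24h for 5 days with saline placebo. Fifteen mice per group observed for survival; run in duplicate with data pooled; Kaplan-Meier estimates compared by log-rank test.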

Pichia kudriavzevii [10] = assay: Antimicrobial activity against Candida krusei LMR 39-14 infected in immunosuppressed CF-1 mouse assessed as serum 1,3-beta-D-glucan level at 10 mg/kg, ip administered once daily for 5 days measured after 10 days (Rvb= 5.22); type: functional; conditions: route intraperitoneal; outline: as §2
Pichia kudriavzevii [11] = assay: Antimicrobial activity against Candida krusei LMR 39-14 by M27-A3 microdilution method; type: functional
Pichia kudriavzevii [12] = assay: Antimicrobial activity against Candida krusei LMR 39-14 infected in immunosuppressed CF-1 mouse assessed as increased survival of mouse at 20 mg/kg, ip administered once daily for 5 days relative to control; type: functional, organism-based; set-up: dose 20 mg/kg; outline: as §3
Pichia kudriavzevii [13] = assay: Antimicrobial activity against Candida krusei by […]; type: functional
Pichia kudriavzevii [14] = assay: Antimicrobial activity against Candida krusei LMR 39-14 infected in immunosuppressed CF-1 mouse assessed as decrease in kidney bacterial burden at 10 mg/kg, ip administered once daily for 5 days measured after 5 days (Rvb= 6.66); type: functional; conditions: route intraperitoneal
Pichia kudriavzevii [15] = assay: Antimicrobial activity against Candida krusei LMR 39-14 infected in immunosuppressed CF-1 mouse assessed as serum 1,3-beta-D-glucan level at 10 mg/kg, ip administered once daily for 5 days measured after 5 days (Rvb= 6.66); type: functional; conditions: route intraperitoneal; outline: as §2
Pichia kudriavzevii [16] = assay: Antimicrobial activity against Candida krusei LMR 39-14 infected in immunosuppressed CF-1 mouse assessed as decrease in kidney bacterial burden at 20 mg/kg, ip administered once daily for 5 days measured after 5 days (Rvb= 5.22); type: functional; conditions: route intraperitoneal
Pichia kudriavzevii [17] = assay: Antimicrobial activity against Candida krusei LMR 39-14 infected in immunosuppressed CF-1 mouse assessed as decrease in kidney bacterial burden at 10 mg/kg, ip administered once daily for 5 days measured after 10 days (Rvb= 5.22); type: functional; conditions: route intraperitoneal
Pichia kudriavzevii [18] = assay: Antimicrobial activity against Candida krusei LMR 39-14 infected in immunosuppressed CF-1 mouse assessed as serum 1,3-beta-D-glucan level at 40 mg/kg, ip administered once daily for 5 days measured after 10 days (Rvb= 5.22); type: functional; conditions: route intraperitoneal; outline: as §2
Pichia kudriavzevii [19] = assay: Antimicrobial activity against Candida krusei LMR 39-14 infected in immunosuppressed CF-1 mouse assessed as serum 1,3-beta-D-glucan level at 40 mg/kg, ip administered once daily for 5 days measured after 5 days (Rvb= 6.66); type: functional; conditions: route intraperitoneal; outline: as §2
Pichia kudriavzevii [20] = assay: Antimicrobial activity against Candida krusei LMR 39-14 infected in immunosuppressed CF-1 mouse assessed as decrease in kidney […] burden at 40 mg/kg, ip administered once daily for 5 days measured after 10 days (Rvb= 5.22); type: functional; conditions: route intraperitoneal
Pichia kudriavzevii [21] = assay: Antimicrobial activity against Candida krusei LMR 39-14 infected in immunosuppressed CF-1 mouse assessed as decrease in kidney bacterial burden at 40 mg/kg, ip administered once daily for 5 days measured after 5 days (Rvb= 6.66); type: functional; conditions: route intraperitoneal
Pichia kudriavzevii [22] = assay: Antimicrobial activity against Candida krusei LMR 39-14 infected in immunosuppressed CF-1 mouse assessed as increased survival of mouse at 40 mg/kg, ip administered once daily for 5 days relative to control; type: functional, organism-based; set-up: dose 40 mg/kg; outline: as §3

**Q.** Which results are given for `C[C@@H]1[C@H](O)[C@@H](C)/C=C/C=C/C=C/C=C/C=C/C=C/C=C/[C@H](O[C@@H]2O[C@H](C)[C@@H](O)[C@H](N)[C@@H]2O)C[C@@H]2O[C@](O)(C[C@@H](O)C[C@@H](O)[C@H](O)CC[C@@H](O)C[C@@H](O)CC(=O)O[C@H]1C)C[C@H](O)[C@H]2C(=O)O` [AMPHOTERICIN B]?
**A.** Activity (Pichia kudriavzevii [1]): 1742 pg/mL; log10CFU/g (Pichia kudriavzevii [2]): 4.96; log10CFU/g (Pichia kudriavzevii [3]): 5.95; Activity (Pichia kudriavzevii [4]): Active; Activity (Pichia kudriavzevii [5]): 2559 pg/mL

**Q.** With `CCCCCOc1ccc(-c2ccc(-c3ccc(C(=O)N[C@H]4C[C@@H](O)[C@@H](O)NC(=O)[C@@H]5[C@@H](O)[C@@H](C)CN5C(=O)[C@H]([C@@H](C)O)NC(=O)[C@H]([C@H](O)[C@@H](O)c5ccc(O)cc5)NC(=O)[C@@H]5C[C@@H](O)CN5C(=O)[C@H]([C@@H](C)O)NC4=O)cc3)cc2)cc1` [ANIDULAFUNGIN] ({pTerphenylCO(4''-OnC5H11)}-[Orn(4R-OH,5R-OH)]T[Hyp][hTyr(3S-OH,4S-OH)]T[Pro(3S-OH,4S-Me)]; lactam 1-C) as the molecule, how does the log10CFU/g (Pichia kudriavzevii [6]) read?
**A.** 1.59

**Q.** What about the Activity (Pichia kudriavzevii [7]) of the same molecule?
**A.** 693 pg/mL

**Q.** And the Activity (Pichia kudriavzevii [8])?
**A.** 351 pg/mL

**Q.** And the Activity (Pichia kudriavzevii [9])?
**A.** Active

**Q.** And the Activity (Pichia kudriavzevii [10])?
**A.** 624 pg/mL

**Q.** What about the MIC (Pichia kudriavzevii [11]) of the same molecule?
**A.** 0.06 µg/mL (≈ 0.0526 µM)

**Q.** And the Activity (Pichia kudriavzevii [12])?
**A.** Active

**Q.** And the MIC90 (Pichia kudriavzevii [13])?
**A.** 0.06 µg/mL (≈ 0.0526 µM)

**Q.** And the log10CFU/g (Pichia kudriavzevii [14])?
**A.** 4.06

**Q.** What about the Activity (Pichia kudriavzevii [15]) of the same molecule?
**A.** 256 pg/mL

**Q.** And the log10CFU/g (Pichia kudriavzevii [16])?
**A.** 3.97

**Q.** What about the log10CFU/g (Pichia kudriavzevii [17]) of the same molecule?
**A.** 0.96

**Q.** With `OC(Cn1cncn1)(Cn1cncn1)c1ccc(F)cc1F` [FLUCONAZOLE] as the molecule, how does the Activity (Pichia kudriavzevii [18]) read?
**A.** 1292 pg/mL

**Q.** And the Activity (Pichia kudriavzevii [19])?
**A.** 2714 pg/mL

**Q.** And the MIC (Pichia kudriavzevii [11])?
**A.** > 64 µg/mL

**Q.** What about the log10CFU/g (Pichia kudriavzevii [20]) of the same molecule?
**A.** 4.77

**Q.** And the log10CFU/g (Pichia kudriavzevii [21])?
**A.** 7.01

**Q.** And the Activity (Pichia kudriavzevii [22])?
**A.** Active
